# Test results: ChEMBL document CHEMBL3769334, “Interaction of prodigiosin with HSA and β-Lg: Spectroscopic and molecular docking studies” (Bioorg Med Chem, 2016); call rule not given here
# Columns and labels:
# Albumin [1] = target: T1, Albumin (Homo sapiens, UniProt P02768); assay: Binding affinity to human serum albumin assessed as Stern-Volmer quenching constant at 290 K after 10 mins by fluorescence assay; format: ADME; conditions: isolated protein
# Procedure, shortened: (§1)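 HSA at 0.4 µM in 20 mM Tris pH 7.4, titrated with prodigiosin at 0–3.2 µM from a methanol stock. Samples equilibrated 10 min after each addition. Excitation 295 nm, emission 310–600 nm, intensity read at the emission maximum. Run at 290, 300 and 310 K. Kb and n from log[(F0−F)/F] versus log[Q].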
# Albumin [2] = target: T1, Albumin; assay: Binding affinity to human serum albumin assessed as Stern-Volmer quenching constant at 300 K after 10 mins by fluorescence assay; format: ADME; conditions: isolated protein; procedure, shortened: as §1
# Albumin [3] = target: T1, Albumin; assay: Binding affinity to human serum albumin assessed as Stern-Volmer quenching constant at 310 K after 10 mins by fluorescence assay; format: ADME; conditions: isolated protein; procedure, shortened: as §1
# Beta-lactoglobulin [4] = target: T2, Beta-lactoglobulin (Bos taurus, UniProt P02754); assay: Binding affinity to bovine beta-lactoglobulin assessed as Stern-Volmer quenching constant at 290 K after 10 mins by fluorescence assay; format: ADME; conditions: cattle
# T2 sequence (P02754 whole entry): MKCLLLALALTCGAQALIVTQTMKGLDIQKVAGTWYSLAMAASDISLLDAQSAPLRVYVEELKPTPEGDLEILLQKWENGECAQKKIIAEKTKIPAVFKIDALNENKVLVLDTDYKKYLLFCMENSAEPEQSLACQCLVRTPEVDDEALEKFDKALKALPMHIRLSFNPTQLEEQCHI
# Procedure, shortened: (§2)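 Intrinsic Trp fluorescence of β-Lg at 1 µM in Tris-HCl pH 7.4, titrated with prodigiosin added from a methanol stock. Samples equilibrated 10 min after each addition. Excitation 295 nm, emission 310–600 nm, intensity read at the emission maximum. Run at 290, 300 and 310 K with a water-bath thermostat. Binding parameters taken from quenching data.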
# Beta-lactoglobulin [5] = target: T2, Beta-lactoglobulin; assay: Binding affinity to bovine beta-lactoglobulin assessed as Stern-Volmer quenching constant at 300 K after 10 mins by fluorescence assay; format: ADME; conditions: cattle; procedure, shortened: as §2
# Beta-lactoglobulin [6] = target: T2, Beta-lactoglobulin; assay: Binding affinity to bovine beta-lactoglobulin assessed as Stern-Volmer quenching constant at 310 K after 10 mins by fluorescence assay; format: ADME; conditions: cattle; procedure, shortened: as §2
# Albumin [7] = target: T1, Albumin; assay: Binding affinity to human serum albumin assessed as bimolecular quenching rate constant at 290 K after 10 mins by fluorescence assay; format: ADME; conditions: isolated protein; procedure, shortened: as §1
# Albumin [8] = target: T1, Albumin; assay: Binding affinity to human serum albumin assessed as bimolecular quenching rate constant at 300 K after 10 mins by fluorescence assay; format: ADME; conditions: isolated protein; procedure, shortened: as §1
# Albumin [9] = target: T1, Albumin; assay: Binding affinity to human serum albumin assessed as bimolecular quenching rate constant at 310 K after 10 mins by fluorescence assay; format: ADME; conditions: isolated protein; procedure, shortened: as §1
# Beta-lactoglobulin [10] = target: T2, Beta-lactoglobulin; assay: Binding affinity to bovine beta-lactoglobulin assessed as bimolecular quenching rate constant at 290 K after 10 mins by fluorescence assay; format: ADME; conditions: cattle; procedure, shortened: as §2
# Beta-lactoglobulin [11] = target: T2, Beta-lactoglobulin; assay: Binding affinity to bovine beta-lactoglobulin assessed as bimolecular quenching rate constant at 300 K after 10 mins by fluorescence assay; format: ADME; conditions: cattle; procedure, shortened: as §2
# Beta-lactoglobulin [12] = target: T2, Beta-lactoglobulin; assay: Binding affinity to bovine beta-lactoglobulin assessed as bimolecular quenching rate constant at 310 K after 10 mins by fluorescence assay; format: ADME; conditions: cattle; procedure, shortened: as §2
# Albumin [13] = target: T1, Albumin; assay: Binding affinity to human serum albumin at 290 K after 10 mins by fluorescence assay; format: ADME; conditions: isolated protein; procedure, shortened: as §1
# Albumin [14] = target: T1, Albumin; assay: Binding affinity to human serum albumin at 300 K after 10 mins by fluorescence assay; format: ADME; conditions: isolated protein; procedure, shortened: as §1
# Albumin [15] = target: T1, Albumin; assay: Binding affinity to human serum albumin at 310 K after 10 mins by fluorescence assay; format: ADME; conditions: isolated protein; procedure, shortened: as §1
# Beta-lactoglobulin [16] = target: T2, Beta-lactoglobulin; assay: Binding affinity to bovine beta-lactoglobulin at 290 K after 10 mins by fluorescence assay; format: ADME; conditions: cattle; procedure, shortened: as §2
# Beta-lactoglobulin [17] = target: T2, Beta-lactoglobulin; assay: Binding affinity to bovine beta-lactoglobulin at 300 K after 10 mins by fluorescence assay; format: ADME; conditions: cattle; procedure, shortened: as §2
# Beta-lactoglobulin [18] = target: T2, Beta-lactoglobulin; assay: Binding affinity to bovine beta-lactoglobulin at 310 K after 10 mins by fluorescence assay; format: ADME; conditions: cattle; procedure, shortened: as §2
# Albumin [19] = target: T1, Albumin; assay: Binding affinity to human serum albumin assessed as quenching of protein-compound complex at protein/compound molar ratio of 5 at 290 K after 10 mins by fluorescence assay; format: ADME; conditions: isolated protein; procedure, shortened: as §1
# Beta-lactoglobulin [20] = target: T2, Beta-lactoglobulin; assay: Binding affinity to bovine beta-lactoglobulin assessed as association constant at pH 7.4 after 30 mins by fluorescence assay; format: ADME; conditions: cattle, pH 7.4, 0.5 h
# Procedure, shortened: (§3)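 β-Lg solutions at pH 3.0, 5.5 and 7.4, incubated 30 min at 25 °C before prodigiosin was added. Intrinsic fluorescence excited at 295 nm, emission monitored at 310–600 nm.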
# Beta-lactoglobulin [21] = target: T2, Beta-lactoglobulin; assay: Binding affinity to bovine beta-lactoglobulin assessed as association constant at pH 5.5 after 30 mins by fluorescence assay; format: ADME; conditions: cattle, pH 5.5, 0.5 h; procedure, shortened: as §3
# Beta-lactoglobulin [22] = target: T2, Beta-lactoglobulin; assay: Binding affinity to bovine beta-lactoglobulin assessed as association constant at pH 3 after 30 mins by fluorescence assay; format: ADME; conditions: cattle, pH 3, 0.5 h; procedure, shortened: as §3
# Albumin [23] = target: T1, Albumin; assay: Displacement of warfarin from human serum albumin at 0.4 to 3.2 uM after 30 mins by fluorescence assay; conditions: 0.5 h
# Procedure, shortened: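 HSA and warfarin at equal (1:1) concentrations, preincubated 30 min. Prodigiosin added at 0.4–3 µM. Fluorescence excited at 295 nm and recorded at 310–600 nm, with and without prodigiosin.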
# Albumin [24] = target: T1, Albumin; assay: Binding affinity to human serum albumin assessed as quenching of protein-compound complex at protein/compound molar ratio of 7 at 300 to 310 K after 10 mins by fluorescence assay; format: ADME; conditions: isolated protein; procedure, shortened: as §1
# [25] = target: Beta-lactoglobulin (Bos taurus) (UniProt P02754); assay: Binding affinity to bovine beta-lactoglobulin assessed as quenching of protein-compound complex at protein/compound molar ratio of 4 at 310 K after 10 mins by fluorescence assay; conditions: isolated protein
# [26] = target: Beta-lactoglobulin (Bos taurus) (UniProt P02754); assay: Binding affinity to bovine beta-lactoglobulin assessed as quenching of protein-compound complex at protein/compound molar ratio of 7 at 290 K after 10 mins by fluorescence assay; conditions: isolated protein
# [27] = target: Beta-lactoglobulin (Bos taurus) (UniProt P02754); assay: Binding affinity to bovine beta-lactoglobulin assessed as quenching of protein-compound complex at protein/compound molar ratio of 7 at 300 K after 10 mins by fluorescence assay; conditions: isolated protein
# T1 sequence (P02768 whole entry): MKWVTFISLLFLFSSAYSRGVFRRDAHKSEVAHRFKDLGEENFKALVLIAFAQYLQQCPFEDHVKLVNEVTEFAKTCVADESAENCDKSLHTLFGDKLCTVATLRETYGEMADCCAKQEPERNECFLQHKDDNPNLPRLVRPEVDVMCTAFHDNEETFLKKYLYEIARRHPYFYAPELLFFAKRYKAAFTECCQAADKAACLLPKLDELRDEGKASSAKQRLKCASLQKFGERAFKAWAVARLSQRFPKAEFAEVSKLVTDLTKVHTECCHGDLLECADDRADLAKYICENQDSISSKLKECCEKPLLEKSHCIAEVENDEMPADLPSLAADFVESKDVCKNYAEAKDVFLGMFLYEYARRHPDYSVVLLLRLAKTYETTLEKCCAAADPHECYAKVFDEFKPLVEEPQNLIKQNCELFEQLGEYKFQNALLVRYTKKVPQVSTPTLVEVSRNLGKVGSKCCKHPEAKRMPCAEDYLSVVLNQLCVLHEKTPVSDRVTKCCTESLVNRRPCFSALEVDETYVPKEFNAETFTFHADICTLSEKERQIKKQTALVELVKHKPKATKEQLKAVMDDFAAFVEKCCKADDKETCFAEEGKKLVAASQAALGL
compound,measurement,setting,value
CCCCCC1=C/C(=C\c2[nH]c(-c3ccc[nH]3)cc2OC)N=C1C,KSV,Albumin [1],8.14 ×10⁴ /M
same,KSV,Albumin [2],6.891 ×10⁴ /M
same,KSV,Albumin [3],4.043 ×10⁴ /M
same,KSV,Beta-lactoglobulin [4],5.02 ×10⁴ /M
same,KSV,Beta-lactoglobulin [5],7.28 ×10⁴ /M
same,KSV,Beta-lactoglobulin [6],10.6 ×10⁴ /M
same,Kq,Albumin [7],8.14 ×10¹² /M/s
same,Kq,Albumin [8],6.891 ×10¹² /M/s
same,Kq,Albumin [9],4.043 ×10¹² /M/s
same,Kq,Beta-lactoglobulin [10],3.92 ×10¹² /M/s
same,Kq,Beta-lactoglobulin [11],5.69 ×10¹² /M/s
same,Kq,Beta-lactoglobulin [12],8.28 ×10¹² /M/s
same,Activity,Albumin [13],Dose-dependent effect
same,Kb,Albumin [13],48400 M⁻¹
same,Activity,Albumin [14],Dose-dependent effect
same,Kb,Albumin [14],44100 M⁻¹
same,Activity,Albumin [15],Dose-dependent effect
same,Kb,Albumin [15],34000 M⁻¹
same,Kb,Beta-lactoglobulin [16],12500 M⁻¹
same,Kb,Beta-lactoglobulin [17],19900 M⁻¹
same,Kb,Beta-lactoglobulin [18],53700 M⁻¹
same,Activity,Albumin [19],80%
same,Ka,Beta-lactoglobulin [20],1.99 ×10⁴ /M
same,Ka,Beta-lactoglobulin [21],1548 M⁻¹
same,Ka,Beta-lactoglobulin [22],184 M⁻¹
same,Activity,Albumin [23],Active
same,Activity,Albumin [24],85%
same,Activity,[25],90%
same,Activity,[26],78%
same,Activity,[27],82%
